This passage reports IC50 results from ChEMBL document CHEMBL1926542, “Synthesis and in vitro antiproliferative evaluation of pyrimido[5,4-c]quinoline-4-(3H)-one derivatives” (Eur J Med Chem, 2012).

Holding throughout (assay type): functional, cell-based
For one test, the system named is KB. The test is described as follows: Antiproliferative activity against human KB cells after 72 hrs by MTT assay. A digest of the protocol: (§1)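 Cells in 10% fetal calf serum, RPMI 1640 for all lines except MCF-7 (DMEM). Log-phase cells seeded at 2×10⁴ cells/ml, 37 °C, 5% CO₂. Compounds added after 24 h, then 72 h at 37 °C. MTT (5 mg/ml saline stock) for 3 h, formazan dissolved in DMSO, A570 read (ref 655 nm). IC₅₀ from dose-response curves. Mean of three independent experiments.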
For orientation: Tetrazolium dyes change colour on reduction, which living cells bring about.

Test [1] can be described thus: Antiproliferative activity against human CNE2 cells after 72 hrs by MTT assay. The settings on record: CNE-2, 72 h. The method, boiled down: as §1
In the next test the test system is MGC-803. The test is described as follows: Antiproliferative activity against human MGC803 cells after 72 hrs by MTT assay. As to conditions: MGC-803, 72 h. The method, boiled down:
as §1

Test [2] can be described thus: Antiproliferative activity against human GLC82 cells after 72 hrs by MTT assay. The settings on record: GLC82, 72 h. A digest of the protocol:
as §1

The subject of another test is MDA-MB-453. The test can be described thus: Antiproliferative activity against human MDA-MB-453 cells after 72 hrs by MTT assay. As to conditions: MDA-MB-453, 72 h. A digest of the protocol: as §1
In another test the test system is MCF7. The test can be described thus: Antiproliferative activity against human MCF7 cells after 72 hrs by MTT assay. As to conditions: MCF7, 72 h. The method, boiled down: as §1

With `CCCCn1cnc2c(c(C)nc3ccccc32)c1=O`, the IC50 (in the test on KB; in test [1]; in the test with MGC-803; in test [2]; with MDA-MB-453; in the test on MCF7) was above 50 µM in each case.

`CCCn1cnc2c(c(C)nc3ccccc32)c1=O`: the IC50 (in the test with KB; in test [1]; in the test with MGC-803; in test [2]; in the test with MDA-MB-453; in the test with MCF7) was above 50 µM each time.

As to `Cc1nc2ccccc2c2ncn(C(C)C)c(=O)c12`, the IC50 (in the test on KB; in test [1]; with MGC-803; in test [2]; in the test on MDA-MB-453; in the test with MCF7) was above 50 µM throughout.

For `Cc1nc2ccccc2c2ncn(N)c(=O)c12`, the 50% inhibitory concentration (IC50) (in the test on KB; in test [1]; with MGC-803; in test [2]; in the test on MDA-MB-453; in the test on MCF7) was above 50 µM each time.

As to `Cc1nc2ccccc2c2ncn(CCO)c(=O)c12`, the IC50 (in the test on KB; in test [1]; with MGC-803; in test [2]; with MDA-MB-453; in the test with MCF7) was above 50 µM in each case.

As to `Cc1nc2ccccc2c2ncn(CCN)c(=O)c12`, the IC50 in the test with KB was 39.8 µM; in test [1], above 50 µM; in the test on MGC-803, 39.9 µM; in test [2] it was above 50 µM; in the test with MDA-MB-453, 45.7 µM; in the test with MCF7, 43.5 µM.

As to `Cc1nc2ccccc2c2ncn(CCc3ccccc3)c(=O)c12`, the IC50 in the test with KB is above 50 µM; in test [1], above 50 µM; with MGC-803, above 50 µM; in test [2], 35.2 µM; with MDA-MB-453, 49.5 µM; in the test with MCF7, above 50 µM.

Take `Cc1nc2ccccc2c2ncn(Cc3ccccc3)c(=O)c12`: the IC50 in the test on KB is above 50 µM; in test [1], 26.5 µM; in the test on MGC-803, above 50 µM; in test [2] it was above 50 µM; in the test on MDA-MB-453 it was above 50 µM; in the test with MCF7 it was above 50 µM.

On to `CCn1cnc2c(c(C)nc3ccccc32)c1=O`, for which the IC50 (in the test with KB; in test [1]; with MGC-803; in test [2]; in the test with MDA-MB-453; in the test on MCF7) was above 50 µM throughout.

`CCC(C)n1cnc2c(c(C)nc3ccccc32)c1=O` (stereo not given): the IC50 (with KB; in test [1]; in the test with MGC-803; in test [2]; in the test on MDA-MB-453; in the test with MCF7) was above 50 µM each time.

In the case of `Cc1nc2ccccc2c2ncn(CC(C)C)c(=O)c12`, the IC50 (with KB; in test [1]; with MGC-803; in test [2]; with MDA-MB-453; in the test on MCF7) was above 50 µM each time.

Consider `Cc1nc2ccccc2c2nc(Oc3cccc4ccccc34)n(-c3ccc(Cl)cc3)c(=O)c12`, for which the IC50 in the test with KB was 33.9 µM; in test [1], 47 µM; in the test on MGC-803 it was 18.5 µM; in test [2], 42.1 µM; with MDA-MB-453, above 50 µM; in the test with MCF7, 37.9 µM.

As to `COc1ccccc1Oc1nc2c(c(C)nc3ccccc32)c(=O)n1-c1ccc(Cl)cc1`, the IC50 in the test with KB was 39.2 µM; in test [1] it was above 50 µM; in the test on MGC-803 it was above 50 µM; in test [2], above 50 µM; in the test with MDA-MB-453 it was 49.7 µM; in the test with MCF7, 34 µM.

Consider `Cc1nc2ccccc2c2nc(Oc3ccc(Br)cc3)n(-c3ccc(Cl)cc3)c(=O)c12`, for which the IC50 in the test on KB is 29.5 µM; in test [1] it was 28.7 µM; in the test with MGC-803, 15.3 µM; in test [2], above 50 µM; in the test with MDA-MB-453, 26.6 µM; in the test with MCF7, 35.7 µM.

Consider `Cc1nc2ccccc2c2nc(Oc3ccc4c(c3)OCO4)n(-c3ccc(Cl)cc3)c(=O)c12`, for which the IC50 in the test on KB is 30.9 µM; in test [1] it was 47.7 µM; in the test on MGC-803, above 50 µM; in test [2] it was above 50 µM; with MDA-MB-453 it was above 50 µM; with MCF7, above 50 µM.

For the molecule `Cc1nc2ccccc2c2nc(Oc3ccc([N+](=O)[O-])cc3Cl)n(-c3ccc(Cl)cc3)c(=O)c12`, the IC50 in the test on KB turned out to be 4.9 µM; in test [1], 13.8 µM; in the test on MGC-803, 4.8 µM; in test [2] it was 7.88 µM; in the test on MDA-MB-453, 18.2 µM; with MCF7, 10.1 µM.

With `Cc1cc(Oc2nc3c(c(C)nc4ccccc43)c(=O)n2-c2ccc(F)cc2)ccc1Cl`, the IC50 was above 50 µM in the test on KB; above 50 µM in test [1]; 41.4 µM in the test on MGC-803; above 50 µM in test [2]; above 50 µM in the test with MDA-MB-453; above 50 µM with MCF7.

Take `Cc1nc2ccccc2c2nc(Oc3ccccc3Cl)n(-c3ccc(F)cc3)c(=O)c12`: the IC50 (in the test with KB; in test [1]; in the test with MGC-803; in test [2]; in the test with MDA-MB-453; in the test on MCF7) was above 50 µM each time.

Turning to `COc1ccccc1Oc1nc2c(c(C)nc3ccccc32)c(=O)n1-c1ccccc1`, the IC50 is above 50 µM in the test on KB; above 50 µM in test [1]; above 50 µM in the test with MGC-803; above 50 µM in test [2]; above 50 µM with MDA-MB-453; 35.5 µM in the test on MCF7.

Take `Cc1nc2ccccc2c2nc(Oc3ccc(Cl)cc3Cl)n(-c3ccccc3)c(=O)c12`: the concentration for half-maximal inhibition (IC50) in the test with KB was 22.8 µM; in test [1], 42.9 µM; in the test with MGC-803, above 50 µM; in test [2] it was above 50 µM; with MDA-MB-453 it was above 50 µM; with MCF7 it was above 50 µM.

As for `Cc1nc2ccccc2c2nc(NC(C)(C)C)n(-c3ccccc3)c(=O)c12`, the IC50 (with KB; in test [1]; with MGC-803; in test [2]; in the test with MDA-MB-453; with MCF7) was above 50 µM in each case.

On to `Cc1nc2ccccc2c2nc(Nc3ccc(Cl)cc3)n(N)c(=O)c12`, for which the half-inhibitory concentration (IC50) (in the test on KB; in test [1]; with MGC-803; in test [2]; in the test on MDA-MB-453; in the test with MCF7) was above 50 µM each time.

On to `Cc1nc2ccccc2c2nc(Nc3ccccc3)n(N)c(=O)c12`, for which the IC50 in the test on KB was 30.3 µM; in test [1], above 50 µM; in the test on MGC-803 it was 14.7 µM; in test [2], above 50 µM; in the test on MDA-MB-453 it was above 50 µM; with MCF7 it was above 50 µM.

Consider `Cc1nc2ccccc2c2nc3n(-c4ccccc4)cnn3c(=O)c12`, for which the IC50 (in the test with KB; in test [1]; in the test with MGC-803; in test [2]; with MDA-MB-453; with MCF7) was above 50 µM in each case.

Consider `O=c1[nH]cc(F)c(=O)[nH]1` [FLUOROURACIL], for which the IC50 with KB was 9.85 µM; in test [1], 17.2 µM; in the test on MGC-803, 16.6 µM; in test [2], 15.5 µM; with MDA-MB-453, above 50 µM; in the test with MCF7 it was 9.67 µM.

A word on the IC50: it is the midpoint of a concentration-inhibition curve. Read a low IC50 as greater potency in that assay.
